PolyA inhibitor = polyadenylation inhibitors in yeast reporter cells, primary screen, luminescence, S. cerevisiae. S. cerevisiae SKY197-pL101 polyadenylation reporter, beta-gal luminescence; efflux-impaired pdr1/pdr3 knockout yeast; score 100 = 6 SD above DMSO. activity score, % at 12 µM. 300,000 tested, 0.02% active. AID 1875, 2009;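 active = lowest replicate activity score at least 50, where 100 means six control SD above control mean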;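 note: yeast exposed to compound for 9 h at 30 °C; higher score means more reporter readthrough which indicates perturbed polyadenylation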
procasp3 activ = activators of human procaspase-3 D3A mutant, primary screen, biochemical, absorbance, PC-3 D3A mutant, single concentration. Caspase-3 (Homo sapiens), P42574. recombinant procaspase-3 D3A, Ac-DEVD-pNA absorbance 405 nm. activation, % at 8.5 µM. 330,000 tested, 0.11% active. AID 463141, 2010;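 active = activation above the mean of all tested compounds plus 3 SD, cut at about 21% in these data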;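 note: 0% = DMSO alone and 100% = DMSO wells spiked with extra 5 µM PC-3 D3A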
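material = Procaspase-3 D3A mutant | probe or stimulus = Ac-DEVD-pNA | compound = single dose, 8.5 µM nominal compound, 0.8% DMSO | timing = 1 h preincubation, 2 h reaction | measured by = 405 nm absorbance of p-nitroaniline, reads at 0 and 120 min | benchmarks = DMSO-only low control, 5 µM PC-3 D3A high control | repeats = singlicate, each compound tested once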
IMP-1 inhibitor = IMP-1 metallo-beta-lactamase inhibitors, primary screen, biochemical, epi-absorbance readout, Pseudomonas aeruginosa enzyme; purified IMP-1, nitrocefin hydrolysis, epi-absorbance fluorescence; inhibition, % at 5.6 µM; 290,000 tested, 0.45% active;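 active = inhibition above the mean plus 3 SD of all compounds in the same screening run, cut at about 4.5% in these data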;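 note: 0% = IMP-1 with DMSO and 100% = DMSO wells lacking enzyme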
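Test system: recombinant IMP-1 enzyme, purified / Medium: HEPES buffer pH 7.1 with ZnSO4 and Brij 35 / Doses: single dose, 5.6 µM / Times: 25 °C, 15 min preincubation, 25 min reaction / Detection: Epi-absorbance via hydrolysed-nitrocefin quenching of white-plate fluorescence, 480/530 nm, EDTA stop / Evaluation: percent inhibition from optical density relative to buffer-blank wells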
Neddyl block = inhibitors of cullin neddylation, primary screen, biochemical, TR-FRET, uHTS, NAE and Ubc12; NEDD8-conjugating enzyme Ubc12 (Homo sapiens) + NEDD8-activating enzyme E1 regulatory …; 360,000 tested, 0.58% active; calls only at 25 µM; in the data active = inhibition above about 36%
Target sequence (P61081 whole entry, looked up): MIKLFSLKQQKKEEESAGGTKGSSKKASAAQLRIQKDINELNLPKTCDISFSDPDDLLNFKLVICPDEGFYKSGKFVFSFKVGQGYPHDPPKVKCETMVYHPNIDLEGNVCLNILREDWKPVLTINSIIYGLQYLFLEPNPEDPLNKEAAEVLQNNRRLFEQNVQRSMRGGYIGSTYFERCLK
Target sequence (Q13564 whole entry, looked up): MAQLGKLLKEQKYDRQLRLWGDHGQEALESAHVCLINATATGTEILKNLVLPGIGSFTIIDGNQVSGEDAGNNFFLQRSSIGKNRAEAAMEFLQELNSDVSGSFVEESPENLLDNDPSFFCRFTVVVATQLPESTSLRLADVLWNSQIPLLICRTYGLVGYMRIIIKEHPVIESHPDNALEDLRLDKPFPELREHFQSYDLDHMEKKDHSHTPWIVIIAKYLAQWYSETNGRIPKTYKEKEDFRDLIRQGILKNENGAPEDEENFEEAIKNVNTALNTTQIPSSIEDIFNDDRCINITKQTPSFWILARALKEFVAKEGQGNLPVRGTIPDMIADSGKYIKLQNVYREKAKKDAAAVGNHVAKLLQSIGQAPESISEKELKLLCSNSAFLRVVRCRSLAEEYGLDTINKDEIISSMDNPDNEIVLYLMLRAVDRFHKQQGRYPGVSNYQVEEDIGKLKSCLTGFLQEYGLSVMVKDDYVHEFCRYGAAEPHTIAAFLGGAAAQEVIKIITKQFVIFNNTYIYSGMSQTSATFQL
proCasp7 act = procaspase-7 activators, primary screen, counter-screen for procaspase-3 activator project, biochemical, absorbance, HTS, human; activation, % at 8.5 µM; 330,000 tested, 0.093% active; Caspase-7 (Homo sapiens), P55210; recombinant procaspase-7, Ac-DEVD-pNA absorbance 405 nm; D23A/D198A/D206A triple mutant, cannot self-cleave; scale: DMSO 0, 5 µM enzyme 100;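 active = percent activation above the screen-wide mean plus 3 SD, cut at about 25% in these data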
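Material: Procaspase-7 triple mutant (PC-7 D3A) | Quantity: 2 µM procaspase-7 mutant as dispensed | Reagent: DEVD-pNA substrate | Times: 1 h preincubation, 2 h reaction | Technique: 405 nm absorbance of p-nitroaniline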
VIM-2 inhibitor = VIM-2 metallo-beta-lactamase inhibitors, primary screen, biochemical, epi-absorbance readout, Pseudomonas aeruginosa enzyme | AID 1527, 2009 | 290,000 tested, 0.89% active | purified VIM-2, nitrocefin hydrolysis, epi-absorbance fluorescence | inhibition, % at 5.6 µM;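 active = inhibition above the mean of all tested compounds plus 3 SD, cutoff set per screening run, cut at about 7.5% in these data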;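 note: red hydrolysis product quenches plate fluorescence so inhibitors raise well fluorescence; 0% = enzyme with DMSO and 100% = DMSO without enzyme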
Numbers without * were called inactive. Compounds with a hit are over-represented: about 1.7% of the library has one in this group of screens.

CN1OC[C@@H]2CN(Cc3ccccc3)[C@H](c3cccc(N4CCOCC4)c3)C[C@@H]21 was read as Neddyl block inactive.
Screening CSCC[C@H](NC(=O)N1CCn2c1nc1ccccc12)C(=O)NCc1ccc(F)cc1 returned PolyA inhibitor -9, procasp3 activ 7, IMP-1 inhibitor 51*, Neddyl block inactive, proCasp7 act 7 and VIM-2 inhibitor -2.
Screening COc1ccc(C(=O)Nc2ccc(C)c(S(=O)(=O)N3CCCCCC3)c2)cc1 returned PolyA inhibitor 13, procasp3 activ -5, IMP-1 inhibitor 0, Neddyl block inactive, proCasp7 act -2 and VIM-2 inhibitor -1.
`CCc1ccccc1N(CC(=O)NCc1ccco1)C(=O)c1snc(C(N)=O)c1N` gave PolyA inhibitor -2, procasp3 activ -10, IMP-1 inhibitor -1, Neddyl block active, proCasp7 act -1 and VIM-2 inhibitor -3.
Screening COc1ccccc1CNC(=O)C/C(C)=N/NC(=O)Cc1ccc(OC)c(OC)c1 returned PolyA inhibitor 21, procasp3 activ 1, IMP-1 inhibitor -1, Neddyl block inactive, proCasp7 act 2 and VIM-2 inhibitor -3.
Screening Cc1cc(C)cc(OC(C)C(=O)NCCCn2ccnc2)c1 (stereo unspecified) returned PolyA inhibitor 7, procasp3 activ -1, IMP-1 inhibitor -1, Neddyl block inactive, proCasp7 act 6 and VIM-2 inhibitor -2.
Screening CN(CC(=O)NCc1ccccc1)Cc1cccc(F)c1 returned PolyA inhibitor 15, IMP-1 inhibitor 5.6*, Neddyl block inactive and VIM-2 inhibitor -2.
CCC(C)NC(=O)c1cc2c(=O)n(CC)c3ccccc3c2s1 (stereo unspecified) was read as PolyA inhibitor 1, procasp3 activ 5, IMP-1 inhibitor -1, Neddyl block inactive, proCasp7 act 16 and VIM-2 inhibitor 8.0*.
Cc1cc(N)c2cc(NC(=O)/C=C/c3ccccc3Cl)ccc2n1 was read as PolyA inhibitor 15, procasp3 activ 5, IMP-1 inhibitor -1, Neddyl block active, proCasp7 act -2 and VIM-2 inhibitor -2.
Screening CC(=O)OC[C@H]1O[C@@H](Oc2cc(O)cc3oc(-c4ccc(O)cc4)cc(=O)c23)[C@H](O[C@@H]2O[C@@H](C)[C@H](O)[C@@H](O)[C@H]2O)[C@@H](O)[C@@H]1O returned procasp3 activ 11, Neddyl block active and proCasp7 act 22.
Screening Cc1cc(C)n2nc(C)c(Br)c2n1 returned PolyA inhibitor 6, procasp3 activ 3, IMP-1 inhibitor -2, Neddyl block inactive, proCasp7 act 5 and VIM-2 inhibitor -1.
For COc1ccc(-c2csc(NC(=O)c3ccc(S(C)(=O)=O)cc3)n2)cc1 the results were PolyA inhibitor 2, procasp3 activ 3, IMP-1 inhibitor 5.6*, Neddyl block inactive, proCasp7 act -19 and VIM-2 inhibitor -1.
For CC(=O)Nc1ccc(NC(=O)CSc2ncnc3sc(C)c(C)c23)cc1 the results were PolyA inhibitor 26, procasp3 activ 3, IMP-1 inhibitor -1, Neddyl block inactive, proCasp7 act 1 and VIM-2 inhibitor 0.
COc1ccc(/C=N/NC(=O)c2cccnc2)c2ccccc12 was read as PolyA inhibitor 13, procasp3 activ 6, IMP-1 inhibitor -1, Neddyl block inactive, proCasp7 act 5 and VIM-2 inhibitor -2.
`COC(=O)c1ccc(NC(=O)Cn2nc(C(=O)Nc3ccc(C)cc3)ccc2=O)cc1` gave PolyA inhibitor 11, procasp3 activ 0, IMP-1 inhibitor 11*, Neddyl block inactive, proCasp7 act 3 and VIM-2 inhibitor 0.
COCCn1c(SC(C)C(=O)NC2CCCCC2C)nc2ccccc2c1=O (stereo unspecified) was read as PolyA inhibitor 0, procasp3 activ 4, Neddyl block inactive and proCasp7 act 0.
Screening CCOC(=O)COc1cc2c3c(c(=O)oc2cc1C)CCCC3 returned PolyA inhibitor 9, procasp3 activ 9, IMP-1 inhibitor 1, Neddyl block inactive, proCasp7 act 8 and VIM-2 inhibitor 2.
Screening COc1cccc(/C=C2\Oc3cc(OCC(=O)N4Cc5ccccc5C[C@H]4C(=O)O)ccc3C2=O)c1 returned PolyA inhibitor -6, procasp3 activ -4, IMP-1 inhibitor -1, Neddyl block inactive, proCasp7 act -29 and VIM-2 inhibitor 9.8*.
For Oc1ccc(/C=N/Nc2nn3cnnc3c3ccccc23)cc1 the results were PolyA inhibitor -23, procasp3 activ -6, IMP-1 inhibitor -4, Neddyl block inactive, proCasp7 act -6 and VIM-2 inhibitor 8.8*.
For CCC(C)(C)NC(=O)c1ccc2c(c1)N(CC(=O)N1CCCC1)C(=O)C(C)(C)O2 the results were PolyA inhibitor 13, procasp3 activ 9, IMP-1 inhibitor -4, Neddyl block inactive, proCasp7 act 4 and VIM-2 inhibitor -1.
`Cc1c(CCC(=O)NCCCn2ccnc2)c(=O)oc2c(C)c3occ(C(C)(C)C)c3cc12` gave PolyA inhibitor -8, procasp3 activ 0, IMP-1 inhibitor 1, Neddyl block inactive, proCasp7 act 1 and VIM-2 inhibitor 8.1*.
Screening C=CCN(c1ccc(OC)cc1)S(=O)(=O)c1ccc(Cl)c(C(=O)OCC(=O)c2c(N)n(C)c(=O)n(C)c2=O)c1 returned Neddyl block inactive.
For O=C1/C(=C/c2cccs2)SC(=S)N1c1cccc(O)c1 the results were PolyA inhibitor 0, procasp3 activ -15, IMP-1 inhibitor -2, Neddyl block inactive, proCasp7 act -20 and VIM-2 inhibitor 0.
Cc1[nH]n(-c2ccccc2)c(=O)c1/C=N/NC(=O)c1ccc(O)cc1O was read as PolyA inhibitor -16, procasp3 activ -27, IMP-1 inhibitor -4, Neddyl block active, proCasp7 act -50 and VIM-2 inhibitor -4.
NS(=O)(=O)c1ccc(S(=O)(=O)N(Cc2ccccc2F)CC2CCCO2)cc1 (stereo unspecified) was read as PolyA inhibitor 3, procasp3 activ 3, IMP-1 inhibitor 5.0*, Neddyl block inactive, proCasp7 act -2 and VIM-2 inhibitor -1.
COc1ccc(CN(C(=O)Cc2c[nH]c3ccccc23)C(C(=O)NC2CCCCC2)c2ccc(C)o2)cc1 (stereo unspecified) was read as PolyA inhibitor 13, procasp3 activ -5, IMP-1 inhibitor 49*, Neddyl block inactive, proCasp7 act 4 and VIM-2 inhibitor -2.
